Series [1] can be described thus: folding enthalpy; higher = less favourable; fluorescence melt of hairpins on a sequencing array, two-state fit. Particulars: sodium 0.088 M. The method, boiled down: (§1)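 Cy3 signals were normalised both to pre-quench Cy3 and to control constructs. They came from library hairpins carrying annealed Cy3 and quencher oligos on a sequenced MiSeq flow cell, imaged in 50 mM Na-HEPES pH 8.0, 25 mM NaCl, in 2.5 °C steps up to 60 °C. Bootstrapped two-state fits gave melting temperature and folding enthalpy, and four replicates were combined by inverse variance. Fitted temperatures were then raised by 9.35 °C to match UV melts.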

The nature of series [2]: melting temperature; fluorescence melt of hairpins on a sequencing array, two-state fit, raised by 9.35 °C to match UV melts. The note with it: sodium 0.088 M. The method, boiled down: as §1

For the sequence GGCGACTCGAAAGAGGCC (((..(((....)))))), in series [1], the folding enthalpy was -16.9 kcal/mol. The Tm in series [2] is 49.7 °C.

In the case of GGCGAGCGAAAGCTAGCC (((.(((....))).))), the folding enthalpy in series [1] is -42.2 kcal/mol. Further, the Tm in series [2] amounted to 68.7 °C.

Consider GGCGAGCGAAAGCTGCC (((.(((....)))))), for which, in series [1], the folding enthalpy was -27.6 kcal/mol. Also, the Tm in series [2] is 66.9 °C.

GGCGAGGGAAACCTCACC ((.((((....)))).)): the folding enthalpy in series [1] was -31.7 kcal/mol. Further, the Tm in series [2] was 48.5 °C.

For GGCGAGGGAAACCTCGTC (.(((((....))))).), in series [1], the folding enthalpy is -36.4 kcal/mol. In series [2], the Tm turned out to be 60.8 °C.

Turning to GGCGATGGAAACATTGCC (((.(((....))).))), in series [1], the folding enthalpy was -47.2 kcal/mol. Besides, the Tm in series [2] came to 55.2 °C.

Consider GGCGCCGAAAGGCTTGCC ((((((....)))..))), for which the folding enthalpy in series [1] was -19.9 kcal/mol. Also, the Tm in series [2] turned out to be 53.4 °C.

With GGCGCCGGAAACAGCGCC (((((.(....).))))), in series [1], the folding enthalpy was -34.8 kcal/mol. Moreover, in series [2], the Tm turned out to be 65.2 °C.

For the sequence GGCGCTCCGAAAGGAGCC (((..(((....)))))), the folding enthalpy in series [1] is -7.43 kcal/mol. For the same sequence, the Tm in series [2] was 47.8 °C.

Regarding GGCGCTCGAAAGAGGGCC (((.(((....))).))), in series [1], the folding enthalpy was -39.6 kcal/mol. The Tm in series [2] is 68.4 °C.

For the sequence GGCGCTGGAAACAACGCC ((((.((....)).)))), the folding enthalpy in series [1] is -41 kcal/mol. Moreover, the Tm in series [2] amounted to 55.2 °C.

With GGCGCTGGAAACAGCACC ((.((((....)))).)), the folding enthalpy in series [1] is -29.7 kcal/mol. Besides, the Tm in series [2] is 54.8 °C.

Turning to GGCGGCGAAAGCCCGGCC ((((((....)))..))), the folding enthalpy in series [1] was -17.7 kcal/mol. Further, the Tm in series [2] was 61.5 °C.

Regarding GGCGGCGAAAGCCGCGCC ((((((....)))..))), the folding enthalpy in series [1] was -6.34 kcal/mol. Besides, the Tm in series [2] is 68 °C.

For GGCGGCGAAAGCCGGGCC ((((((....)))..))), the folding enthalpy in series [1] was -10.1 kcal/mol. Further, the Tm in series [2] was found to be 58.1 °C.

On to GGCGGTACGAAAGTAGCC (((..(((....)))))), for which the folding enthalpy in series [1] was -18.8 kcal/mol. In addition, the Tm in series [2] is 50.7 °C.

Consider GGCGGTCCGAAAGGAGCC (((..(((....)))))), for which the folding enthalpy in series [1] was -17.7 kcal/mol. The Tm in series [2] was found to be 46.6 °C.

Turning to GGCGTAGGAAACCACGCC (((((.(....).))))), the folding enthalpy in series [1] was -53.2 kcal/mol. Moreover, the Tm in series [2] was 56.2 °C.

As to GGCGTAGGAAACTATGCC (((.(((....))).))), in series [1], the folding enthalpy is -41.8 kcal/mol. For the same sequence, the Tm in series [2] turned out to be 53.5 °C.

Take GGCGTCGAAAGACACGCC ((((((....)))..))): in series [1], the folding enthalpy is -32 kcal/mol. The Tm in series [2] is 55 °C.

Consider GGCGTCGAAAGACGAGCC ((((((....)))..))), for which the folding enthalpy in series [1] was -16.7 kcal/mol. The Tm in series [2] was 54 °C.

Turning to GGCGTCGAAAGACTCGCC ((((((....)))..))), the folding enthalpy in series [1] is -20.6 kcal/mol. The Tm in series [2] is 50.1 °C.

As to GGCGTCGAAAGACTTGCC ((((((....)))..))), the folding enthalpy in series [1] is -24.6 kcal/mol. Further, in series [2], the Tm came out at 48.9 °C.

For the sequence GGCGTCGGAAACGGTGCC (((..((....))..))), the folding enthalpy in series [1] is -30.6 kcal/mol. The Tm in series [2] worked out at 51.6 °C.

Consider GGCGTGCGAAAGCAGCC (((.(((....)))))), for which, in series [1], the folding enthalpy is -26.9 kcal/mol. Moreover, in series [2], the Tm amounted to 67.8 °C.

In the case of GGCGTGGGAAACCACGTC (.(((((....))))).), in series [1], the folding enthalpy was -21.1 kcal/mol. The Tm in series [2] turned out to be 62.3 °C.

On to GGCGTGGGAAACTACGCC (((((.(....).))))), for which the folding enthalpy in series [1] is -48 kcal/mol. The Tm in series [2] was 61.2 °C.

As for GGCGTGGGAAACTGCGCC ((((..(....)..)))), in series [1], the folding enthalpy is -52.5 kcal/mol. Also, the Tm in series [2] came out at 55.7 °C.

Regarding GGCGTTGGAAACAATGCC (((.(((....))).))), the folding enthalpy in series [1] was -53.7 kcal/mol. Moreover, in series [2], the Tm was found to be 56.5 °C.

For the sequence GGCTAAGCGAAAGCTGCC (((..(((....)))))), the folding enthalpy in series [1] was -23.7 kcal/mol. The Tm in series [2] turned out to be 54.6 °C.

With GGCTAAGGAAACTTGGCC (((.(((....))).))), in series [1], the folding enthalpy was -29.6 kcal/mol. In addition, the Tm in series [2] is 50.4 °C.

In the case of GGCTAATCGAAAGATGCC (((..(((....)))))), the folding enthalpy in series [1] is -27.2 kcal/mol. Besides, in series [2], the Tm came out at 45.2 °C.

As to GGCTACCCGAAAGGGGCC (((..(((....)))))), the folding enthalpy in series [1] is -18.9 kcal/mol. Further, in series [2], the Tm came out at 50.6 °C.

Consider GGCTACCGAAAGGTCGCC (((.(((....))).))), for which the folding enthalpy in series [1] was -39.2 kcal/mol. The Tm in series [2] is 58.6 °C.

For GGCTACCGAAAGGTGCC (((.(((....)))))), the folding enthalpy in series [1] was -31.3 kcal/mol. The Tm in series [2] was found to be 61.2 °C.

As for GGCTACGAAAGTATAGCC ((((((....)))..))), the folding enthalpy in series [1] is -25.1 kcal/mol. Besides, the Tm in series [2] amounted to 49.9 °C.

In the case of GGCTACGAAAGTATTGCC ((((((....)))..))), in series [1], the folding enthalpy is -20.1 kcal/mol. For the same sequence, the Tm in series [2] came to 44.1 °C.

For GGCTACGGAAACACAGCC ((((..(....)..)))), the folding enthalpy in series [1] was -23.6 kcal/mol. Moreover, the Tm in series [2] stood at 35.5 °C.

For the sequence GGCTACGGAAACGCAGCC ((((.((....)).)))), the folding enthalpy in series [1] is -53 kcal/mol. Further, the Tm in series [2] is 52.6 °C.

On to GGCTAGAAATAGCC (((((....))))), for which the folding enthalpy in series [1] was -24.6 kcal/mol. Besides, the Tm in series [2] amounted to 51.5 °C.

As for GGCTAGCCGAAAGGCGCC (((..(((....)))))), the folding enthalpy in series [1] was -15.9 kcal/mol. For the same sequence, in series [2], the Tm amounted to 59 °C.

In the case of GGCTAGCGAAAGCTGCC (((.(((....)))))), the folding enthalpy in series [1] was -22.7 kcal/mol. Further, the Tm in series [2] came to 64.3 °C.

In the case of GGCTAGCGAAAGCTTGCC (((.(((....))).))), the folding enthalpy in series [1] was -36.3 kcal/mol. For the same sequence, the Tm in series [2] is 65.6 °C.

As to GGCTAGGAAACTAGCC ((((((....)))))), the folding enthalpy in series [1] is -34.8 kcal/mol. Also, the Tm in series [2] came out at 60.4 °C.

With GGCTAGGGAAACCTAGCC (((((((....))))))), the folding enthalpy in series [1] is -42.6 kcal/mol. Moreover, the Tm in series [2] stood at 67.5 °C.

On to GGCTAGGGAAACCTGGTC (.(.(((....))).).), for which, in series [1], the folding enthalpy was -30.6 kcal/mol. The Tm in series [2] amounted to 35.5 °C.

In the case of GGCTAGGGAAACTTGGCC (((.(.(....).).))), the folding enthalpy in series [1] was -25.9 kcal/mol. Further, the Tm in series [2] was determined as 40.6 °C.

Turning to GGCTAGTCGAAAGACGCC (((..(((....)))))), the folding enthalpy in series [1] was -19.9 kcal/mol. Moreover, the Tm in series [2] was 52.3 °C.

As to GGCTATCGAAAGATGCC (((.(((....)))))), in series [1], the folding enthalpy was -25.3 kcal/mol. Further, the Tm in series [2] was found to be 52.8 °C.

As for GGCTATGGAAACATGGCC (((.(((....))).))), the folding enthalpy in series [1] was -53.7 kcal/mol. In addition, the Tm in series [2] is 53.2 °C.

Take GGCTCAGGAAACCAAGCC ((((..(....)..)))): the folding enthalpy in series [1] was -31.6 kcal/mol. Also, in series [2], the Tm is 35.3 °C.

Turning to GGCTCAGGAAACTGGGTC (.(.(((....))).).), the folding enthalpy in series [1] was -25.9 kcal/mol. Besides, in series [2], the Tm turned out to be 38 °C.

Take GGCTCCCCGAAAGGGGCC (((..(((....)))))): the folding enthalpy in series [1] was -12 kcal/mol. The Tm in series [2] is 50.9 °C.

With GGCTCCCGAAAGGGCGCC (((.(((....))).))), the folding enthalpy in series [1] was -33.6 kcal/mol. Moreover, in series [2], the Tm was found to be 62.6 °C.

For GGCTCCGAAAGGATAGCC ((((((....)))..))), in series [1], the folding enthalpy was -39.5 kcal/mol. Also, the Tm in series [2] was found to be 52.4 °C.
